In the library only some 4.6% were active in any assay of this set; here they are far more common.
p97 inhibitor: human p97 ATPase inhibition. inhibition, % at 8 µM. 220,000 compounds, 0.42% hits. P55072. AID 1481. recombinant p97 ATPase, Kinase-Glo ATP luminescence, 3 h; in the data active means inhibition above about 15%;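 further: 0% = DMSO vehicle and 100% = wells lacking enzyme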
Target sequence (P55072 whole entry, looked up): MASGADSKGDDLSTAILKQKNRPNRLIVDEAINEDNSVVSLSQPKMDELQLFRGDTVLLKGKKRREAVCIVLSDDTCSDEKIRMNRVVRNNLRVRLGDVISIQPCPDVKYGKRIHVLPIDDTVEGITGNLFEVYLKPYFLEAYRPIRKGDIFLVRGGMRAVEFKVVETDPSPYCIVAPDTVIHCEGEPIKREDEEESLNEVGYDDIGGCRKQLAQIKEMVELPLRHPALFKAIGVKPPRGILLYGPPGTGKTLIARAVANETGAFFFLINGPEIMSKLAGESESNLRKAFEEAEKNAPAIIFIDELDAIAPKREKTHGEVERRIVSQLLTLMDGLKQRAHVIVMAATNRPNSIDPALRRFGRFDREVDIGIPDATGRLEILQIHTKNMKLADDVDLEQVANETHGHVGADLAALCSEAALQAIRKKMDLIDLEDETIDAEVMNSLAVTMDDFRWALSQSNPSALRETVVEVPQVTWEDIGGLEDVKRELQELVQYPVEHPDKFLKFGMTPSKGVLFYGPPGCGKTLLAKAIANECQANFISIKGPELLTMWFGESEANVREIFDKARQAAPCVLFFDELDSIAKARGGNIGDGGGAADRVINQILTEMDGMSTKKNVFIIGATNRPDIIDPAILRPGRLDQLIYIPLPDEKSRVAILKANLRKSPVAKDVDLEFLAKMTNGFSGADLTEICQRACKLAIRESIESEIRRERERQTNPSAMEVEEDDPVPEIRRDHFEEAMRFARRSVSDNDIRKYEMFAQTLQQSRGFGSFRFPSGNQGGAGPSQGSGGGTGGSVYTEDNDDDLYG
MDM2 E3 inh: Mdm2 E3 ligase (human) inhibition | cell-based MDM2 ubiquitination luciferase reporter, 2 h; 0 = plate control, 100 = twice control, blank-subtracted | 210,000 compounds, 0.11% hits | signal enhancement, % at 5 µM | Q00987;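 active means signal enhancement of 30% or more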;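 further: luminescence tracks abundance of the self-degrading MDM2-luciferase fusion protein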
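Timing – 2 h compound exposure at 37 °C · Assay system – mammalian cells stably expressing self-ubiquitinating, self-degrading MDM2 E3–luciferase fusion · Amount – 2000 cells seeded into each well · Measure – % luminescence enhancement versus blank-corrected plate control mean · Measured by – SteadyLite luminescence, 15 min reagent step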
Wee1 stabilizer: inhibitors of human Wee1 degradation; P30291; HeLa Luc-Wee1K328M stability, luciferase luminescence; 100% = proteasome inhibitor MG132 effect; reporter increase, % at 5 µM; 220,000 compounds, 1.2% hits; AID 1321;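 active means activation above the mean of all tested compounds plus 3 SD, set per screening run, cut at about 8.8% in these data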;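 further: cells exposed to compound for 20 h before luminescence read; 0% = DMSO alone and 100% = MG132 at 30 µM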
APP 5'UTR act: APP 5'UTR luciferase reporter activation; SH-SY5Y APP 5'UTR luciferase reporter, luminescence; zero percent = DMSO vehicle wells; activation, % at 2 µM; AID 1276; 190,000 compounds, 1% hits;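 active means activation above a set limit, based on mean plus 3 SD of controls, cut at about 140% in these data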
STAT1 activator: increases IFN-gamma driven STAT1 reporter signal. NIH 3T3 STAT1-luciferase reporter, luminescence; 100% = IFN-gamma alone, no compound. activation (% of control), % at 5.5 µM. 200,000 compounds, 2.6% hits. AID 932;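 active means activation above the screen-wide mean activation plus 3 SD, cut at about 130% in these data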;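 further: raw ratio to IFN-gamma control signal so 100% means no change and 0% no light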
NF-kB expr up: NF-kB expression increase, human neuronal cells. fold change at 12.5 µM. 190,000 compounds, 1.6% hits. NF-kB reporter expression; active compounds read high; in the data active means fold change above about 3.3
STAT1 activ conf: confirmation of STAT1 signaling activators. shares compounds with STAT1 activator. NIH 3T3 STAT1-luciferase reporter, IFN-gamma potentiation, luminescence; 100% = IFN-gamma EC80 alone, no compound. activation (% of control), % at 5.7 µM. 1,200 compounds, 97% hits. AID 1262;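 active means activation above a set limit carried over from the earlier primary STAT1 screen, cut at about 140% in these data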;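 further: simple ratio to median IFN-gamma plus DMSO wells so 0% means no light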
NFkB act STAT1ct: NF-kappaB activation in STAT1 activator counter-screen; shares compounds with STAT1 activator; HEK293T NF-kB luciferase reporter, TNF-alpha stimulated, luminescence; 100% = TNF-alpha with vehicle only; activation (% of control), % at 5.7 µM; 1,200 compounds, 43% hits; AID 1306;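 active means activation above the mean of solvent-only control wells plus 3 SD, set per campaign, cut at about 130% in these data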;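 further: TNF-alpha given at a submaximal dose yielding about 80% of full reporter signal; values are well signal over median control so 100% means no change and 0% no light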
STAT3 act STAT1c: counter-screen for STAT1 activators: human STAT3 activation; shares compounds with STAT1 activator; U3A cells STAT3-luciferase reporter, IL-6, luminescence; cells lack STAT1; 100 = IL-6 alone, no compound effect; activation (% of control), % at 5.7 µM; 1,200 compounds, 46% hits; AID 1316;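 active means activation above the solvent-only control well mean plus 3 SD, set per plate batch, cut at about 110% in these data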;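 further: 0% = no luminescence and 100% = median IL-6 plus DMSO wells; higher means more STAT3 reporter activation so hits are non-selective activators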
* hit, by the source's call; . = no result shown.

SMILES	p97 inhibitor	MDM2 E3 inh	Wee1 stabilizer	APP 5'UTR act	STAT1 activator	NF-kB expr up	STAT1 activ conf	NFkB act STAT1ct	STAT3 act STAT1c
Cc1ccc2nc(C)c3c(c2c1)COC3	-4	-4	0	1	97	1.4	.	.	.
c1cncc(-c2nnc(-c3cccs3)o2)c1	7	-29	6	-2	123	1.2	.	.	.
Cc1ccc(-c2nc3cc(NC(=O)C(C)C)ccc3o2)cc1	0	-16	25*	147*	188*	2.9	321*	126	104
Nc1nonc1N/N=C/c1c(O)ccc2ccccc12	2	-15	-4	-3	75	3.3	.	.	.
N#CCC(=O)Nc1nc(-c2ccc3c(c2)OCCO3)cs1	4	-21	-1	51	165*	0.55	169*	125	113*
Cc1ccc(C#CC[N+](C)(C)CC#Cc2ccccc2)cc1	0	-30	1	-11	86	1	.	.	.
CCOC(=O)C1(Cc2ccccc2Cl)CCN(C(=O)CN2CCOC2=O)CC1	3	-4	2	69	160*	.	172*	142*	117*
CC(=O)N1N=C(c2ccc(C)cc2)OC1c1ccc(C(C)C)cc1 (centres undefined)	2	.	0	116	166*	4.3*	217*	146*	146*
CCOc1ccc(Nc2cc(C)nc(N3CCOCC3)n2)cc1	4	3	-4	1	109	1.3	.	.	.
Cc1ccc(S(=O)(=O)Nc2ccc(-c3nc4ccc(C)cc4s3)cc2)cc1	3	-12	2	3	108	0.84	.	.	.
COC(=O)C(Cc1ccccc1)P(=O)(c1ccccc1)c1ccccc1 (centres undefined)	0	4	-1	0	112	1.1	.	.	.
O=C1CC2c3ccccc3C1C1C(=O)N(CCO)C(=O)C21 (centres undefined)	5	-4	-3	5	100	1	.	.	.
Cc1noc(C)c1COc1ccc(C(=O)NCCc2ccccn2)cc1	-1	-1	1	12	94	1.2	.	.	.
CC1=CC(c2ccccc2)=Nc2ccc(C)cc2N1	-3	-4	7	182*	165*	5.4*	202*	130	131*
N/C(=N\OC(=O)c1ccc2c(c1)OCO2)c1ccc(Cl)cc1	2	-39	0	101	153*	5.9*	187*	130	102
CC(C)CC(=O)Nc1ccc2oc(-c3ccncc3)nc2c1	7	-5	1	15	119	1.5	.	.	.
Cc1ccc(-c2cnc(-c3ccncc3)o2)cc1	-2	6	1	67	153*	2.4	154*	120	94
Cc1cccc(Nc2nc(-c3ccc4c(c3)OCCO4)cs2)c1	-5	-11	4	161*	158*	1.4	217*	144*	108
CN(/N=C/c1ccncc1)c1cnc2ccccc2n1	-4	-21	10.0*	181*	153*	3.7*	195*	130	124*
CCC(=O)Nc1ccc(-c2nnc(-c3ccccc3)o2)cc1	1	-57	6	210*	163*	1	220*	121	113*
O=C(NN=C1CCCC1)c1n[nH]c2c1CCCC2	-5	-56	0	-92	104	3.2	.	.	.
C/C(CC(=O)Nc1ccccn1)=N\NC(=O)c1cnccn1	-5	-9	5	.	.	.	.	.	.
O=c1[nH]c(=O)c2nc3c4ccccc4c4ccccc4c3nc2[nH]1	3	1	-3	27	152*	0.97	140*	118	100
Cc1csc(NC(=O)C2COc3ccccc3O2)n1 (centres undefined)	-2	-76	1	149*	160*	2.8	198*	105	78
O=S(=O)(Nc1nc2ccccc2nc1N1CCc2ccccc2C1)c1ccc(Br)cc1	-10	-29	3	64	158*	1.8	181*	85	133*
SMILES	p97 inhibitor	MDM2 E3 inh	Wee1 stabilizer	APP 5'UTR act	STAT1 activator	NF-kB expr up	STAT1 activ conf	NFkB act STAT1ct	STAT3 act STAT1c
CC1=NN(c2ccccc2)C(=O)/C1=C/C=C/c1ccccc1	6	.	-1	-34	96	1.6	.	.	.
CCCC(=O)Nc1cccc(-c2nc3cc(C)c(C)cc3o2)c1	6	-36	1	135	177*	3	201*	128	107
COc1cc(-c2nnc(-c3cccs3)o2)cc(OC)c1OC	13	-9	-3	1	106	0.82	.	.	.
Cc1ccc(-c2cc3nc(C)cc(NCc4ccco4)n3n2)cc1	3	-31	-3	137*	151*	4.1*	172*	114	109
CCN(CC)c1ccc(C(=O)OCC(=O)Nc2sccc2C#N)cc1	-1	-6	2	45	123	2.1	.	.	.
Cc1ccc(-c2nc3cc(NC(=O)C(C)C)ccc3o2)cc1C	5	-6	1	160*	195*	0.98	272*	93	73
Cc1cc(F)ccc1S(=O)(=O)N1CCCOC1CNC(=O)C(=O)NCCc1c[nH]c2ccccc12 (centres undefined)	1	3	0	-3	100	0.7	.	.	.
COCCNc1cc(C)nc2cc(-c3ccc(C)cc3)nn12	1	-2	-3	4	119	1.5	.	.	.
O=C(OCc1csc(-c2ccccc2)n1)c1cccs1	2	-53	-4	17	152*	3	181*	120	108
Clc1cccc(-c2cc3nc4c(c(NCc5ccco5)n3n2)CCCC4)c1	-4	-24	3	131	154*	2	242*	145*	113*
CCOc1ccc2nc(N3CCOCC3)nc(C)c2c1	-1	-13	-1	130	155*	3.8*	181*	130	110
Cc1cc(NCCOCCO)n2ncc(-c3ccc(Cl)cc3)c2n1	-5	-30	6	152*	177*	3.6*	265*	135*	133*
Cc1nc(-c2ccc3c(c2)OCCO3)cs1	3	15	-2	70	127	1.9	.	.	.
Cc1c(-c2nc(N)nc(Nc3ccccc3)n2)oc2ccccc12	-1	-1	10.0*	154*	164*	3	211*	148*	107
O=c1c(-c2nc3ccccc3s2)cccn1Cc1ccccc1	1	-24	9.0*	82	161*	3.7*	211*	130	106

Screening data: PubChem, several laboratories
